“And” between values parts separate entries of the source, which are not always exact repeats. Equal entries are not always repeated.
What was measured:
P. aeruginosa NCTC 13437 = experiment: Broth microdilution MIC/MBC, P. aeruginosa; assay type: cell-based, Pseudomonas aeruginosa; conditions: for MIC P. aeruginosa NCTC 13437: value before the parentheses, two values = two repeats; for MBC P. aeruginosa NCTC 13437: value in parentheses
Procedure, shortened: (§1)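 CLSI broth microdilution in cation-adjusted Mueller–Hinton broth. Log-phase cultures were diluted to 7.5 × 10^5 CFU/mL, then mixed 1:1 with 2-fold serial dilutions of gold complexes from DMSO or water stocks, in triplicate, and held 37 °C, 18 h, static. MIC: lowest concentration giving >90% inhibition by OD600 against medium-only and bacteria-only wells. […] E. coli ATCC 25922 quality control was checked each run with ciprofloxacin and […].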

A549 cells = experiment: Cytotoxicity assay; assay type: cell-based, human
E. coli ATCC 25922 = experiment: Broth microdilution MIC/MBC, E. coli; assay type: cell-based, Escherichia coli; conditions: for MIC E. coli ATCC 25922: value before the parentheses, two values = two repeats; for MBC E. coli ATCC 25922: value in parentheses
Procedure, shortened: as §1

E. faecium ATCC 700221 = experiment: Broth microdilution MIC/MBC, E. faecium; assay type: cell-based, Enterococcus faecium; conditions: for MIC E. faecium ATCC 700221: value before the parentheses, two values = two repeats; for MBC E. faecium ATCC 700221: value in parentheses
Procedure, shortened: as §1

A. baumannii NCTC 13420 = experiment: Broth microdilution MIC/MBC, A. baumannii; assay type: cell-based, Acinetobacter baumannii; conditions: for MBC A. baumannii NCTC 13420: value in parentheses; for MIC A. baumannii NCTC 13420: value before the parentheses, two values = two repeats
E. cloacae NCTC 13405 = experiment: Broth microdilution MIC/MBC, E. cloacae; assay type: cell-based, Enterobacter cloacae; conditions: for MIC E. cloacae NCTC 13405: value before the parentheses, two values = two repeats; for MBC E. cloacae NCTC 13405: value in parentheses; for fold enhancement of activity over auranofin, E. cloacae: vs auranofin
Procedure, shortened: as §1

[1] = test system: K. pneumoniae ATCC 700603; experiment: Broth microdilution MIC/MBC, K. pneumoniae; assay type: cell-based, Klebsiella pneumoniae; conditions: for MIC K. pneumoniae ATCC 700603: value before the parentheses, two values = two repeats; for MBC K. pneumoniae ATCC 700603: value in parentheses; for fold enhancement of activity over auranofin, K. pneumoniae: vs auranofin
Procedure, shortened: as §1

S. aureus JE2 (USA300) = experiment: Broth microdilution MIC/MBC, S. aureus; assay type: cell-based, Staphylococcus aureus; conditions: for MIC S. aureus JE2 (USA300): value before the parentheses, two values = two repeats; for MBC S. aureus JE2 (USA300): value in parentheses
Procedure, shortened: as §1

Log P determination = conditions: n-octanol/water, Au by FAAS
Gram-negative strains = experiment: Broth microdilution, Gram-negative strains taken together; assay type: cell-based
rat = conditions: cited from earlier work

In the case of `CC(=O)OCC1O[C@@H]([S][Au-][P+](C)(C)C)C(OC(C)=O)[C@@H](OC(C)=O)[C@@H]1OC(C)=O` (stereo partly drawn) [Compound 31, (2,3,4,6-Tetra-O-acetyl-1-thio-β-D-glucopyranosato)-(trimethylphosphine) Gold(I)], the MIC P. aeruginosa NCTC 13437 (P. aeruginosa NCTC 13437) is reported as 101 µM, the MBC P. aeruginosa NCTC 13437 (P. aeruginosa NCTC 13437) is reported as 101 µM and the IC50 (A549 cells; read-out: IC50 against A549 cells, means ± SEM from two independent experiments) is reported as 20.6 ± 3.6 µM. The MIC E. coli ATCC 25922 (E. coli ATCC 25922) was 6 µM, the MBC E. coli ATCC 25922 (E. coli ATCC 25922) was 6 µM and the “MIC E. faecium ATCC 700221” value (E. faecium ATCC 700221) was 0.2 µM and 0.4 µM. The “MBC E. faecium ATCC 700221” value (E. faecium ATCC 700221) was 0.8 µM, the “MBC A. baumannii NCTC 13420” value (A. baumannii NCTC 13420) was 101 µM and the “MIC E. cloacae NCTC 13405” value (E. cloacae NCTC 13405) was 3.1 µM and 3 µM. For the same compound, the “MBC E. cloacae NCTC 13405” value (E. cloacae NCTC 13405) was 3.1 µM and 3 µM, the “fold enhancement of activity over auranofin, E. cloacae” value (E. cloacae NCTC 13405) was 60 and 61 and the MIC K. pneumoniae ATCC 700603 [1] was 13 µM. The MBC K. pneumoniae ATCC 700603 [1] was 13 µM, the “fold enhancement of activity over auranofin, K. pneumoniae” value [1] was 30 and the “MIC S. aureus JE2 (USA300)” value (S. aureus JE2 (USA300)) was 0.1 µM. For the same compound, the “MBC S. aureus JE2 (USA300)” value (S. aureus JE2 (USA300)) was 0.2 µM and the “log P” value (Log P determination) was 0.35.

In the case of `CC[P+](CC)(CC)[Au-][S]CCO` [Compound 21, (2-Mercaptoethanolato)(triethylphosphine) Gold(I)], the “MIC P. aeruginosa NCTC 13437” value (P. aeruginosa NCTC 13437) is reported as 41 µM, the “MBC P. aeruginosa NCTC 13437” value (P. aeruginosa NCTC 13437) is reported as 41 µM and the “fold enhancement of activity over auranofin, P. aeruginosa” value (P. aeruginosa NCTC 13437; vs auranofin) is reported as 9. For the same compound, the “fold enhancement of activity over auranofin, Gram-negative strains” value (Gram-negative strains; vs auranofin) was 5–19, the “cytotoxicity relative to auranofin (times less toxic)” value (A549 cells; A549 cells, vs auranofin) was 1.6 and the MIC E. coli ATCC 25922 (E. coli ATCC 25922) was 10 µM. For the same compound, the MBC E. coli ATCC 25922 (E. coli ATCC 25922) was 10 µM, the “MIC E. faecium ATCC 700221” value (E. faecium ATCC 700221) was 0.2 µM and 0.3 µM and the “MBC E. faecium ATCC 700221” value (E. faecium ATCC 700221) was 0.6 µM. The “MIC A. baumannii NCTC 13420” value (A. baumannii NCTC 13420) was 10 µM, the “MBC A. baumannii NCTC 13420” value (A. baumannii NCTC 13420) was 82 µM and the “MIC E. cloacae NCTC 13405” value (E. cloacae NCTC 13405) was 5 µM and 10 µM. For the same compound, the “MBC E. cloacae NCTC 13405” value (E. cloacae NCTC 13405) was 82 µM, the “fold enhancement of activity over auranofin, E. cloacae” value (E. cloacae NCTC 13405) was 19 and the “MIC K. pneumoniae ATCC 700603” value [1] was 20 µM. For the same compound, the “MBC K. pneumoniae ATCC 700603” value [1] was 20 µM, the “fold enhancement of activity over auranofin, K. pneumoniae” value [1] was 19 and the MIC S. aureus JE2 (USA300) (S. aureus JE2 (USA300)) was 0.03 µM. The MBC S. aureus JE2 (USA300) (S. aureus JE2 (USA300)) was 0.03 µM and the “log P” value (Log P determination) was 1.19.

In the case of `CCP(CC)CC.[Au+].[Cl-]` [Compound 25, (Triethylphosphine)gold Chloride], the “MIC P. aeruginosa NCTC 13437” value (P. aeruginosa NCTC 13437) is reported as 92 µM, the “MBC P. aeruginosa NCTC 13437” value (P. aeruginosa NCTC 13437) is reported as 183 µM and the MIC E. coli ATCC 25922 (E. coli ATCC 25922) is reported as 23 µM. The MBC E. coli ATCC 25922 (E. coli ATCC 25922) was 23 µM, the “MBC E. faecium ATCC 700221” value (E. faecium ATCC 700221) was 0.7 µM and the “MBC A. baumannii NCTC 13420” value (A. baumannii NCTC 13420) was 23 µM. The “rat acute oral LD50” value (rat) was 79.0 mg/kg, the MIC E. cloacae NCTC 13405 (E. cloacae NCTC 13405) was 23 µM and the MBC E. cloacae NCTC 13405 (E. cloacae NCTC 13405) was 23 µM. The MIC K. pneumoniae ATCC 700603 [1] was 46 µM, the MBC K. pneumoniae ATCC 700603 [1] was 46 µM and the “MBC S. aureus JE2 (USA300)” value (S. aureus JE2 (USA300)) was 0.2 µM. The “log P” value (Log P determination) was 1.74.

With `CCCC[P+](CCCC)(CCCC)[Au-][S][C@@H]1OC(COC(C)=O)[C@@H](OC(C)=O)[C@H](OC(C)=O)C1OC(C)=O` (stereo partly drawn) [Compound 32, (2,3,4,6-Tetra-O-acetyl-1-thio-β-D-glucopyranosato)(tri-n-butylphosphine) Gold(I)] the “MIC P. aeruginosa NCTC 13437” value (P. aeruginosa NCTC 13437) was greater than 336 µM, the “activity toward Gram-negative strains (in words)” value (Gram-negative strains) was “completely diminished the activity” and the “MIC E. coli ATCC 25922” value (E. coli ATCC 25922) was greater than 336 µM. The “MIC E. faecium ATCC 700221” value (E. faecium ATCC 700221) was 3 µM and 5 µM, the “MBC E. faecium ATCC 700221” value (E. faecium ATCC 700221) was 3 µM and the “MIC A. baumannii NCTC 13420” value (A. baumannii NCTC 13420) was 84 µM. The “MBC A. baumannii NCTC 13420” value (A. baumannii NCTC 13420) was greater than 336 µM, the “MIC E. cloacae NCTC 13405” value (E. cloacae NCTC 13405) was greater than 336 µM and the “MIC K. pneumoniae ATCC 700603” value [1] was greater than 336 µM. The MIC S. aureus JE2 (USA300) (S. aureus JE2 (USA300)) was 3 µM, the MBC S. aureus JE2 (USA300) (S. aureus JE2 (USA300)) was 3 µM and the “log P” value (Log P determination) was greater than 4.32.
